Screens: PubChem BioAssay, The Scripps Research Institute Molecular Screening Center
HTR1E agonist: 5-HT1E receptor agonists, primary screen, cell-based, HTS; 0.69% of 65,000 active; CHO 5-HT1E Ga15 NFAT-bla reporter, FRET; 0% DMSO wells, 100% control agonist wells; AID 574, 2007; activation, % at 6 µM;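 active = activation above a set limit, the screen-wide mean activation plus 3 SD, cut at about 8.5% in these data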
5-HT1A blocker: human 5-HT1a receptor antagonists, primary screen, cell-based, CHO, Ga15 NFAT-bla reporter | CHO 5-HT1a Ga15 NFAT-bla reporter, antagonist mode | inhibition, % at 10 µM | 0.68% of 62,000 active | AID 612, 2007;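 active = inhibition above the mean of all tested compounds plus 3 SD, cut at about 43% in these data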;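 also: receptor stimulated by 5-CT agonist at 100 nM near EC80; beta-lactamase reporter measured by ratiometric fluorescence of a cleavable substrate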
S1P3 ag: human S1P3 receptor agonists, primary screen, cell-based, primary and confirmation, NFAT-BLA reporter; activation, % at 4.5 µM; 0.1% of 60,000 active; Sphingosine 1-phosphate receptor 3 (Homo sapiens), Q99500; S1P3 NFAT-BLA reporter cells, agonism, FRET ratio; relative to 1 µM S1P, basal subtracted;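 active = activation above the screen-wide mean plus 3 SD, cut at about 4.5% in these data, passing the limit was not always enough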
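Benchmarks: high control 1 µM S1P / System: stable CHO line with human S1P3, Gα16, NFAT-BLA reporter / Dosing: single compound concentration, 4.5 µM final / Timing: 4 h compound at 37 °C, 2 h substrate at RT / Measured by: FRET β-lactamase substrate fluorescence, excitation 405 nm, 460/535 nm emission ratio, background-subtracted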
S1P1 ag-PAM: S1P1 agonists and agonism potentiators, primary screen, cell-based, primary and confirmation screens, CRE-bla reporter; Sphingosine 1-phosphate receptor 1 (Homo sapiens), P21453; S1P1 CRE-bla cells, forskolin, beta-lactamase FRET, potentiator mode; S1P1 agonist co-added at EC20, 2 nM; 100% = saturating reference agonist, 0% = basal; activation, % at 9.5 µM; 0.57% of 56,000 active; AID 449, 2006;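 active = activation above a cutoff set at the mean activation of all tested compounds plus 3 SD, cut at about 54% in these data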;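 also: forskolin at 4 µM as EC80 and the EC20 agonist is SEW2871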
Target sequence (P21453 whole entry, looked up): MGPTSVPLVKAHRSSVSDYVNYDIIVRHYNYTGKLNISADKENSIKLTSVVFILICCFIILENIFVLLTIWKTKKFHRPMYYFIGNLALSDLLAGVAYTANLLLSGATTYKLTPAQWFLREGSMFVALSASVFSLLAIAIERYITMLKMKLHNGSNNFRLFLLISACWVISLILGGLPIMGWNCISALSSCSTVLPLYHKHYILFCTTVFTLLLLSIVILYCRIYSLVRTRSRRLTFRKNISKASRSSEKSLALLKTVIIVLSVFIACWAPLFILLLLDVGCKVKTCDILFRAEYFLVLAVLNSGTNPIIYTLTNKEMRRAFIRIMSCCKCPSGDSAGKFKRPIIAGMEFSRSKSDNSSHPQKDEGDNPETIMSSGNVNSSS
5HT1a ag: human 5-HT1a receptor agonists, primary screen, cell-based, CHO, Ga15 NFAT-bla reporter | 0.56% of 65,000 active | CHO 5-HT1a Ga15 NFAT-bla reporter, FRET ratio; 0% basal, 100% maximal reference agonist | activation, % at 10 µM;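 active = activation above the screen-wide mean activation plus 3 SD, cut at about 19% in these data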
5HT1E antag: 5-HT1E receptor antagonists, primary screen, cell-based, HTS; 5-hydroxytryptamine receptor 1E (Homo sapiens), P28566; CHO 5-HT1E Ga15 NFAT-bla reporter, FRET, antagonist; inhibition, % at 6 µM; 0.99% of 65,000 active;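 active = inhibition above a set limit, the mean inhibition across every tested compound plus 3 SD, cut at about 29% in these data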;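 also: signal is the 460 over 535 nm emission ratio of beta-lactamase substrate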
Large screens that a line does not name were inactive. Sampled rows, rich in hits. Any-hit rate of the full collection: about 2.9%.

CCNC(=O)CSc1nc2ccccc2c(=O)n1CCCOC(C)C	none
Clc1ccc(OCCN2CCN(c3ncnc4sccc34)CC2)cc1	S1P1 ag-PAM 115.3
c1ccc(C(Cc2nc(-c3ccncc3)no2)c2ccccc2)cc1	S1P3 ag 42.0 (no result: S1P1 ag-PAM)
CC1CCc2nn(CC(=O)NC3CCCC3)cc2C1 (stereo not drawn)	5HT1a ag 40
CCn1c(C(=O)N2CCC(C(=O)NCc3ccc4c(c3)OCO4)CC2)cc2sccc21	5HT1a ag 20
CCOC(=O)C1CCN(C(=O)Cc2c(C(=O)O)n(C)c3ccccc23)CC1	HTR1E agonist 116.9
CCc1nnc(NC(=O)CSc2nnc(COc3ccccc3C)o2)s1	HTR1E agonist 8.9
COc1cc(-c2nnc(CSc3nnc4nc(C)cc(C)n34)o2)cc(OC)c1OC	none
CCCCNC(=O)CC(=O)Nc1ccccc1C(=O)O	none
O=C(CN1CCN(Cc2ccccc2)CC1)c1ccc(Br)cc1	5HT1a ag 22.4
Cc1ccc(C2/C(=C(\O)c3ccc4c(c3)OCCO4)C(=O)C(=O)N2CCCN(C)C)o1 (stereo not drawn)	none (no result: 5-HT1A blocker)
O=C(NCc1ccccc1)c1ccc(COCC(F)(F)F)o1	none
COc1ccccc1Oc1ccc2c(c1)C(=O)N(c1ccc(O)cc1)C2=O	S1P1 ag-PAM 112
CC(=O)c1sc(NC(=O)C2(F)C(F)(F)C(F)(F)C(F)(F)C(F)(F)C2(F)F)nc1C	5-HT1A blocker 65, S1P1 ag-PAM 111
Cn1nc(CC(=O)Nc2ccc(N3CCN(C(=O)OC(C)(C)C)CC3)cc2)c2ccccc2c1=O	S1P1 ag-PAM 84
CCC(=O)Nc1nonc1-c1nc2ccccc2n1Cc1ccc(Cl)c(Cl)c1	none
O=C(NCc1nc(-c2ccccc2)no1)c1ccc2c(c1)OCO2	none
Cc1nn(C(C)C(=O)N2CCN(c3ccccn3)CC2)c(=O)c2cc3occc3n12 (stereo not drawn)	none
COc1ccc(CC(NC(C)=O)C(=O)N2CCN(C(=O)Nc3ccc(Cl)cc3)CC2)cc1OC (stereo not drawn)	none
CCn1c(N)c(C(=O)NC)sc1=S	none
COc1cccc(NC(=O)N2CCN(c3cccc(C)c3C)CC2)c1	HTR1E agonist 30
CCc1ccc2oc(-c3cc(N)cc(C)c3O)nc2c1	S1P1 ag-PAM 65
CC1Cc2ccccc2N1S(=O)(=O)c1cccs1 (stereo not drawn)	none
CCCN1CCN(CCCNC(=O)Cn2cc3c(n2)CCCC3)CC1	none
COc1ccc(N2C(=O)C3CCCN3C2c2ccccc2OC)cc1 (stereo not drawn)	none
CCOC(=O)c1cnc(-n2nc(C)cc2C)nc1NCc1ccc2c(c1)OCO2	5-HT1A blocker 43.2
COc1ccc2c(c1)c1ncnc(N3CCN(Cc4ccc5c(c4)OCO5)CC3)c1n2C	none
Cc1ccc2oc(=O)n(CCOc3ccccc3Cl)c2c1	5HT1E antag 32
CCN(CC)c1ccc2cc(-c3nc4ccccc4[nH]3)c(=O)oc2c1	5HT1E antag 49
C/C(Cl)=C/Cn1c(N2CCCC2)nc2c1c(=O)n(C)c(=O)n2C	S1P3 ag 8.7
CC(=O)N1CCc2cc(S(=O)(=O)NC(CC(C)C)C(=O)N3CCn4c3nc3ccccc34)ccc21 (stereo not drawn)	none
CCSc1ccccc1C(=O)Nc1cc(C)on1	HTR1E agonist 14 (no result: S1P1 ag-PAM)
CN(C)c1oc(-c2ccc(OCc3ccccc3)cc2)nc1C#N	S1P1 ag-PAM 72
O=C(CN1CCC(O)(c2ccccc2F)CC1)NCCc1c[nH]c2ccccc12	none
O=S(=O)(NCc1cn2ccsc2n1)c1cccs1	none
CCCCn1c(NC(=O)c2ccc(F)cc2)c(C#N)c2nc3ccccc3nc21	HTR1E agonist 9.1, S1P3 ag 4.7, 5HT1a ag 29
COc1ccc(C2N(c3ccc(F)cc3)C(=O)C3CCCN32)cc1 (stereo not drawn)	5HT1E antag 88
